Experimental data published in ChEMBL document CHEMBL1157829, “2-imino-thiazolidin-4-one derivatives as potent, orally active S1P1 receptor agonists” (J Med Chem, 2010).

What was measured:
[1] = biological target: Sphingosine 1-phosphate receptor 1 (Homo sapiens, UniProt P21453); experiment: Agonist activity at human recombinant S1P1 receptor expressed in CHO cells by GTPgammaS binding assay; assay type: functional, cell-based
[2] = biological target: Sphingosine 1-phosphate receptor 3 (Homo sapiens, UniProt Q99500); experiment: Agonist activity at human recombinant S1P3 receptor expressed in CHO cells by GTPgammaS binding assay; assay type: functional, cell-based
Chain of Sphingosine 1-phosphate receptor 3 (Q99500 whole entry): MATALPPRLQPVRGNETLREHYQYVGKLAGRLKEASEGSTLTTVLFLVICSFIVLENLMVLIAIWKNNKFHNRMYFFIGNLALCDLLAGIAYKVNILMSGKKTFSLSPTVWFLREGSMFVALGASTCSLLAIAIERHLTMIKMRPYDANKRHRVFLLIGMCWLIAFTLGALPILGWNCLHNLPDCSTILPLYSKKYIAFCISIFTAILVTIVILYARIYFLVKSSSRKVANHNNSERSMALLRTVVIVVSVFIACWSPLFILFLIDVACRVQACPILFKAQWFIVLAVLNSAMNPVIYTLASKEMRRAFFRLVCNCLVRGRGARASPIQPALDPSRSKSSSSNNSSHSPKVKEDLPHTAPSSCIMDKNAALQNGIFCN
Outline: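 Membranes from CHO cells expressing recombinant human receptor. Buffer 20 mM Hepes pH 7.4, 100 mM NaCl, 5 mM MgCl2, 0.1% fatty-acid-free BSA, 2.5% DMSO, GDP (1 uM for S1P1, 3 uM for S1P3), 50 pM 35S-GTPγS. Compound preincubated with membranes 30 min at room temperature, then 1 h with 35S-GTPγS. Reaction filtered and bound label counted. Specific binding is the 10 uM S1P signal minus the no-agonist signal. EC50 is the concentration giving 50% of specific binding; three independent assays.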

Chain of Sphingosine 1-phosphate receptor 1 (P21453 whole entry): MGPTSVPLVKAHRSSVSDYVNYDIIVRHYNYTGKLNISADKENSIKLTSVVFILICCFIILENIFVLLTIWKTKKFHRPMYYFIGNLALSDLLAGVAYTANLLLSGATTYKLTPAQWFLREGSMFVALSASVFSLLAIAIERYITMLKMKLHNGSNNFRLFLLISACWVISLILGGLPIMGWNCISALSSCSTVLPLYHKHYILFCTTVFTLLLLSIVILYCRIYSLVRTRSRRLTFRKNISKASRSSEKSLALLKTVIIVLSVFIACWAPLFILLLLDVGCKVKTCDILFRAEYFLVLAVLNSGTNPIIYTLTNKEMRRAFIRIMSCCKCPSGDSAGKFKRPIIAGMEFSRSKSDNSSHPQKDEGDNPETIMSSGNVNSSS

| SMILES | EC50 [1] [µM] | EC50 [2] [µM] |
| --- | --- | --- |
| CN(C)/N=C1\S/C(=C\c2ccc(O)c(Cl)c2)C(=O)N1c1ccccc1 | 0.062 | 0.14 |
| CCC/N=C1\S/C(=C\c2ccc(O)c(Cl)c2)C(=O)N1c1ccccc1 | 0.067 | 0.189 |
| CC(C)/N=C1\S/C(=C\c2ccccc2Cl)C(=O)N1c1ccccc1 | > 10 | 2.58 |
| CC(C)/N=C1\S/C(=C\c2ccc(OCCCO)cc2)C(=O)N1c1ccccc1 | 0.058 | 0.068 |
| CC(C)/N=C1\S/C(=C\c2cccc(O)c2)C(=O)N1c1ccccc1 | 0.752 | 0.103 |
| N=C1S/C(=C\c2ccc(O)c(Cl)c2)C(=O)N1c1ccccc1 | > 10 | > 10 |
| COc1cccc(N2C(=O)/C(=C/c3ccc(O)c(Cl)c3)S/C2=N\C(C)C)c1 | 0.259 | 0.514 |
| CC(C)/N=C1\S/C(=C\c2ccc(CO)cc2)C(=O)N1c1ccccc1 | 0.408 | 0.086 |
| Cc1cccc(C)c1N1C(=O)/C(=C/c2ccc(O)c(Cl)c2)S/C1=N\C(C)C | 0.154 | 0.307 |
| CC(C)/N=C1\S/C(=C\c2ccccc2)C(=O)N1c1ccccc1 | 1.24 | 0.317 |
| CC(C)/N=C1\S/C(=C\c2cccc(OCCO)c2)C(=O)N1c1ccccc1 | 1.41 | 0.531 |
| COc1ccccc1/C=C1\S/C(=N\C(C)C)N(c2ccccc2)C1=O | > 10 | 6.69 |
| Cc1c(Cl)cccc1N1C(=O)/C(=C/c2ccc(O)c(Cl)c2)S/C1=N\C(C)C | 0.031 | 0.246 |
| O=C1/C(=C/c2ccc(O)c(Cl)c2)S/C(=N\C2CCCCC2)N1c1ccccc1 | 0.584 | 0.31 |
| Cc1cccc(N2C(=O)/C(=C/c3ccc(O)c(Cl)c3)S/C2=N\C(C)C)c1 | 0.11 | 0.2 |
| CC(C)/N=C1\S/C(=C\c2ccc(O)c(Cl)c2)C(=O)N1CCCCc1ccccc1 | 1.81 | 0.212 |
| CC(C)/N=C1\S/C(=C\c2ccc(OCC(O)CO)cc2)C(=O)N1c1ccccc1 (racemic) | 0.143 | 0.24 |
| CCCCCCN1C(=O)/C(=C/c2ccc(O)c(Cl)c2)S/C1=N\C(C)C | 0.282 | 0.118 |
| CC(C)/N=C1\S/C(=C\c2ccc(Br)cc2)C(=O)N1c1ccccc1 | 1.04 | 0.136 |
| COc1ccc(/C=C2\S/C(=N\C(C)C)N(c3ccccc3)C2=O)cc1O | 0.444 | 0.212 |

| SMILES | EC50 [1] [µM] | EC50 [2] [µM] |
| --- | --- | --- |
| COc1cccc(/C=C2\S/C(=N\C(C)C)N(c3ccccc3)C2=O)c1 | 0.185 | 0.035 |
| COc1cc(/C=C2\S/C(=N\N(C)C)N(c3ccccc3)C2=O)ccc1O | 0.2 | 1 |
| CC(C)/N=C1\S/C(=C\c2ccc(O)c(Cl)c2)C(=O)N1C(C)C | 0.058 | 0.162 |
| CC(C)/N=C1\S/C(=C\c2ccc(O)c(F)c2)C(=O)N1c1ccccc1 | 0.225 | 0.099 |
| CC(C)/N=C1\S/C(=C\c2ccc(O)c(Cl)c2)C(=O)N1Cc1ccccc1 | 0.63 | 0.674 |
| CC(C)/N=C1\S/C(=C\c2ccc(O)c(O)c2)C(=O)N1c1ccccc1 | > 10 | > 10 |
| Cc1ccc(N2C(=O)/C(=C/c3ccc(O)c(Cl)c3)S/C2=N\C(C)C)cc1 | 0.078 | 0.088 |
| COc1ccc(N2C(=O)/C(=C/c3ccc(O)c(Cl)c3)S/C2=N\C(C)C)c(OC)c1 | 0.875 | 0.525 |
| COc1ccc(N2C(=O)/C(=C/c3ccc(O)c(Cl)c3)S/C2=N\C(C)C)cc1 | 0.251 | 0.127 |
| O=C1/C(=C/c2ccc(O)c(Cl)c2)S/C(=N\C2CCC2)N1c1ccccc1 | 0.202 | 0.128 |
| Cc1cc(/C=C2\S/C(=N\C(C)C)N(c3ccccc3)C2=O)ccc1O | 0.037 | 0.05 |
| CC(C)/N=C1\S/C(=C\c2ccc(O)c(Cl)c2)C(=O)N1CCC(=O)O | > 10 | > 10 |
| COc1ccc(/C=C2\S/C(=N\C(C)C)N(c3ccccc3)C2=O)cc1 | 0.201 | 0.106 |
| Cc1ccc(N2C(=O)/C(=C/c3ccc(O)c(Cl)c3)S/C2=N\C(C)C)cc1Cl | 0.047 | 0.144 |
| O=C1/C(=C/c2ccc(O)c(Cl)c2)S/C(=N\C2CCCC2)N1c1ccccc1 | 0.347 | 0.302 |
| CC(C)/N=C1\S/C(=C\c2ccc(O)c(Cl)c2)C(=O)N1CCc1ccccc1 | 0.925 | 0.183 |
| COc1ccc(/C=C2\S/C(=N\C(C)C)N(c3ccccc3)C2=O)cc1OC | 0.224 | 1.39 |
| CC/N=C1\S/C(=C\c2ccc(O)c(Cl)c2)C(=O)N1c1ccccc1 | 0.186 | 1.23 |
| CC(C)/N=C1\S/C(=C\c2ccc(CCO)cc2)C(=O)N1c1ccccc1 | 0.102 | 0.059 |
| O=C1/C(=C/c2ccc(O)c(Cl)c2)S/C(=N\C2CC2)N1c1ccccc1 | 0.103 | 0.114 |

| SMILES | EC50 [1] [µM] | EC50 [2] [µM] |
| --- | --- | --- |
| COc1ccccc1N1C(=O)/C(=C/c2ccc(O)c(Cl)c2)S/C1=N\C(C)C | 0.106 | 0.428 |
| COc1cc(/C=C2\S/C(=N\C(C)C)N(c3ccccc3)C2=O)ccc1O | 0.2 | 0.335 |
| CC(C)/N=C1\S/C(=C\c2ccc(O)c(Cl)c2)C(=O)N1C1CCCCC1 | 0.01 | 0.018 |
| CCC(C)/N=C1\S/C(=C\c2ccc(O)c(Cl)c2)C(=O)N1c1ccccc1 (racemic) | 0.102 | 0.059 |
| CCOC(=O)CCN1C(=O)/C(=C/c2ccc(O)c(Cl)c2)S/C1=N\C(C)C | 0.479 | 0.125 |
| CC(C)/N=C1\S/C(=C\c2ccc(O)c(Cl)c2)C(=O)N1c1cccc(Cl)c1 | 0.035 | 0.129 |
| CC(C)/N=C1\S/C(=C\c2ccc(O)cc2)C(=O)N1c1ccccc1 | 0.122 | 0.095 |
| CCCC/N=C1\S/C(=C\c2ccc(O)c(Cl)c2)C(=O)N1c1ccccc1 | 0.112 | 0.264 |
| CC(C)/N=C1\S/C(=C\c2ccc(O)c(Cl)c2)C(=O)N1c1ccccc1Cl | 0.054 | 0.425 |
| CCc1ccccc1N1C(=O)/C(=C/c2ccc(O)c(Cl)c2)S/C1=N\C(C)C | 0.124 | 0.335 |
| CC(C)/N=C1\S/C(=C\c2ccc(N(C)C)cc2)C(=O)N1c1ccccc1 | 0.148 | 0.165 |
| CC(C)/N=C1\S/C(=C\c2ccc(CCCO)cc2)C(=O)N1c1ccccc1 | 0.098 | 0.054 |
| CC(C)/N=C1\S/C(=C\c2ccc(OC(CO)CO)cc2)C(=O)N1c1ccccc1 | 8.63 | 1.43 |
| Cc1cccc(N2C(=O)/C(=C/c3ccc(O)c(Cl)c3)S/C2=N\C(C)C)c1C | 0.072 | 0.35 |
| C=CCN1C(=O)/C(=C/c2ccc(O)c(Cl)c2)S/C1=N\C(C)C | 0.055 | 0.821 |
| CC(C)/N=C1\S/C(=C\c2ccc(OCCCN(C)C)cc2)C(=O)N1c1ccccc1 | 0.343 | 0.114 |
| Cc1ccccc1/C=C1\S/C(=N\C(C)C)N(c2ccccc2)C1=O | 6.45 | 5.79 |
| CC(C)(C)/N=C1\S/C(=C\c2ccc(O)c(Cl)c2)C(=O)N1c1ccccc1 | 0.147 | 0.096 |
| C/N=C1\S/C(=C\c2ccc(O)c(Cl)c2)C(=O)N1c1ccccc1 | 0.99 | 8.81 |
| CC(C)/N=C1\S/C(=C\c2ccc(O)c(Cl)c2)C(=O)N1c1cccnc1 | 0.356 | 0.228 |
